Assay outcomes: PubChem, several laboratories
In the library only some 0.74% were active in any assay of this set; here they are far more common.
Diaph act CS = compounds boosting diaphorase resazurin reduction – biochemical, uHTS, resorufin fluorescence, counter-screen for diaphorase-coupled primary assays, primary screen | Diaphorase/resazurin coupled assay, 16 min; active compounds read high; 1 = vehicle wells, 0 = NADH-free wells | activation factor at 20 µM | actives 0.005% (n = 190,000);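 active = diaphorase activity raised at least twofold by the compound at 20 µM; inactive = activation factor below 2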
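Material: purified diaphorase enzyme from Clostridium kluyveri / Medium: HEPES pH 7.4 buffer with MgCl2 and Tween 20 / Schedule: enzyme reaction of 16 min at room temperature / Measured by: resorufin fluorescence, excitation 544 nm, emission 590 nm / Evaluation: rise in resorufin formation, marking diaphorase activation or chemical reduction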
Arbovirus inh = antivirals against arbovirus infection, primary screen, cell-based, full library, 10K replicate subset | actives 0.37% (n = 200,000) | inhibition, % at 10 µM | arbovirus infection cell-based antiviral screen; in the data active = inhibition above about 30%
Diaph inh CS = diaphorase inhibitors and chemical oxidizers, primary screen, counter-screen for diaphorase-coupled primary assays, biochemical, uHTS, resorufin fluorescence | inhibition, % at 20 µM | diaphorase resazurin-to-resorufin fluorescence, NADH, 16 min; bacterial (C. kluyveri) enzyme, not human | actives 0.69% (n = 190,000);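 active = primary screen inhibition at 20 µM above a set limit, cut at about 50% in these data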;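 also: plate controls were DMSO with full reaction for no effect and wells lacking NADH for full effect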
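Assay system – diaphorase enzyme from Clostridium kluyveri · Amount – diaphorase 0.14 U/mL (working solution) · Times – reaction incubation of 16 min at room temperature · Controls – No-NADH positive control and DMSO neutral control · Signal – resorufin fluorescence 544/590 nm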
G6PDH counter = L. mesenteroides G6PDH inhibitors, counter-screen for G6PDH-coupled screening assays, biochemical, Leuconostoc mesenteroides enzyme; glucose-6-phosphate dehydrogenase [Leuconostoc mesenteroides]; Purified L. mesenteroides G6PDH, diaphorase/resazurin coupled fluorescence, 45 min; inhibition, % at 5 µM; actives 0.12% (n = 200,000); AID 1020, 2008; in the data active = inhibition above about 50%
HKDC1 inhibitor = HKDC1 hexokinase inhibitors, primary screen, biochemical, fluorescence, uHTS | Q2TB90 | inhibition, % at 20 µM | recombinant HKDC1, G6PDH/diaphorase resazurin coupled fluorescence | actives 0.16% (n = 340,000);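 active = inhibition above about 35% when tested at 20 µM, limit read from the data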;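 also: plate controls were DMSO wells with enzyme for no effect and DMSO wells lacking enzyme for full effect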
Target sequence (Q2TB90 whole entry, looked up): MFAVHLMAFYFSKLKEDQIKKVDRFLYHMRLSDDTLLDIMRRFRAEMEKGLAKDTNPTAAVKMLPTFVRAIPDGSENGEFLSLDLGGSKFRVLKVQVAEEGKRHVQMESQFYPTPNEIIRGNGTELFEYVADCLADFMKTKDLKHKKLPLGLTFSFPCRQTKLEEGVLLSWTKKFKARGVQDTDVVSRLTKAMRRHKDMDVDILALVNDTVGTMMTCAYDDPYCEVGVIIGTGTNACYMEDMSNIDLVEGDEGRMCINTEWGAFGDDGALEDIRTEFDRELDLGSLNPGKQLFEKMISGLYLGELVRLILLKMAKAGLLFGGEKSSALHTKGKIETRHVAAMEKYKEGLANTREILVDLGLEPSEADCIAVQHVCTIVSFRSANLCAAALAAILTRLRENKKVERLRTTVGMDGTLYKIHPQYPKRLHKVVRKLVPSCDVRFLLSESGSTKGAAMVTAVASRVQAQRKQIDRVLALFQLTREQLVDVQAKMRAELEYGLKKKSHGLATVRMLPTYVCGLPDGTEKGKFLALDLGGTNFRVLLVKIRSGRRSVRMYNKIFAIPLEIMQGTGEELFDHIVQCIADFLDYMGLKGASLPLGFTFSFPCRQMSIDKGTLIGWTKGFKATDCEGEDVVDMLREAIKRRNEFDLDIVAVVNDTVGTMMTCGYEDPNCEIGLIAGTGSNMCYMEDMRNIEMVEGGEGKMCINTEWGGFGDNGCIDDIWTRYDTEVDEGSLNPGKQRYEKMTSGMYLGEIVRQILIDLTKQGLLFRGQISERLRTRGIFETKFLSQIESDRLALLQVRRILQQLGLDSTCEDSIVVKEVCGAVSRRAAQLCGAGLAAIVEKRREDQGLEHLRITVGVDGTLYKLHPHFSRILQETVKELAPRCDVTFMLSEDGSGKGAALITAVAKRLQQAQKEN
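Assay system: recombinant HKDC1 hexokinase; detection: coupled resazurin fluorescence, excitation 525 nm, emission 613 nm; benchmarks: DMSO-plus-enzyme-mix negative control, buffer-substituted positive control; compound dosing: single 20 µM dose; schedule: 90 min at room temperature in dark; also added: glucose plus 1 mM ATP as hexokinase substrates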
Starred values were filed as active, the others as inactive; x = not tested or not shown.

SMILES	Diaph act CS	Arbovirus inh	Diaph inh CS	G6PDH counter	HKDC1 inhibitor
CSc1ccc(CCNC(=O)CN2C(=O)c3cccnc3Oc3ccc(C)cc32)cc1	x	x	x	x	-5.1
O=[N+]([O-])c1c(NCCCO)cc(SCc2ccco2)c2nonc12	0.3	-25.7	65.7*	14.9	2.3
Nc1ccc2nn(-c3cccc4ccccc34)nc2c1	0.6	-10.9	41.4	47.0	11.4
C[C@]12C=C[C@H](O)CC1=CCC1C2CC[C@@]2(C)C1CCC21OCCO1 (stereo partly drawn)	x	x	x	x	-2.0
Cc1cc2nn(-c3cccc4ccccc34)nc2cc1N	0.2	-9.3	78.4*	-23.3	25.4
CCC1CCCCN1c1nc2c(C=O)c(C)nn2c2ccccc12 (stereo not drawn)	0.3	-9.6	67.6*	-23.7	-7.6
Cc1cc(=O)n2[nH]c(-c3ccsc3-n3c(C)ccc3C)cc2n1	x	x	x	x	12.6
O=C(OCC(=O)c1c[nH]c2ccccc12)c1cccc([N+](=O)[O-])c1	x	x	x	x	-4.2
c1ccc(C2Nc3cccc4cccc(c34)N2)cc1	x	x	x	x	13.0
Oc1ccc(Br)cc1-c1cc(-c2ccccc2)n[nH]1	0.8	36.1*	24.4	6.7	1.5
Oc1ccccc1C1Nc2cccc3cccc(c23)N1	0.7	-0.6	34.3	19.3	3.2
C#CCOCCOCCOCCNc1nc(N2CCOCC2)nc(N2CCN(C(=O)[C@H](Cc3ccc(O)cc3)n3cc([C@@H](N)C(C)CC)nn3)CC2)n1 (stereo partly drawn)	0.2	4.2	78.7*	8.9	-0.4
COCC(C)n1c(SCc2nc3ccccc3c(=O)[nH]2)nc2ccccc2c1=O (stereo not drawn)	0.8	45.0*	15.0	7.1	0.4
COc1ccc(S(=O)(=O)N2CCN(c3ccccc3OC)CC2)cc1	x	x	x	x	2.3
Cc1ccc(NS(=O)(=O)c2ccc(C)c(C(=O)Nc3ccc(S(=O)(=O)Nc4onc(C)c4C)cc3)c2)cc1	x	x	x	x	-3.5
CC(=O)Nc1ccc2c(c1)Cc1c-2cc(Br)c(N)c1Br	x	x	x	x	-6.9
Oc1ccc(Br)cc1-c1cc(-c2ccc(Cl)cc2)n[nH]1	1	73.5*	-2.0	-0.1	-9.0
COCCN=c1scc(-c2ccco2)n1/N=C/c1ccc(O)c(O)c1O	0.2	-0.7	79.7*	16.2	20.7
CCC(=O)N(C1=C(NC(C)C)C(=O)c2ccccc2C1=O)C(C)C	0.8	-7.8	19.0	55.2*	14.2
COc1ccc(/C=C/C(=O)NC(=S)NNC(=O)c2cccnc2)cc1OC	0.2	-13.2	82.3*	-2.1	-16.3
Cc1ccc(C(=O)Nc2nc(-c3ccc([N+](=O)[O-])cc3)cs2)o1	1	-8.5	-1.6	8.8	-6.1
O=C(/C=C/c1ccccc1)NC(=S)NNC(=O)c1cnccn1	x	x	x	x	-33.1
CC(=O)Nc1ccc(-c2csc(NC(=O)c3ccc(C)o3)n2)cc1	0.9	38.5*	14.2	1.8	11.6
O=C(CCCOc1ccc(Cl)cc1Cl)NC(Cc1ccccc1)C(=O)O (stereo not drawn)	x	x	x	x	-3.8
CC(C)(C)CCN1CCC(CN2CCNC(=O)C2=O)CC1	x	x	x	x	-4.1
SMILES	Diaph act CS	Arbovirus inh	Diaph inh CS	G6PDH counter	HKDC1 inhibitor
CCCN(CC(=O)Nc1ccccc1OC)C(=O)CNC(=O)c1ccc(C)s1	x	x	x	x	-5.2
COc1ccc(-c2cc(-c3ccco3)[nH]c(=O)c2C#N)cc1	x	x	x	x	2.6
O=C(Nc1nnc(SCc2cccc3ccccc23)s1)C1COc2ccccc2O1 (stereo not drawn)	0.8	20.4	16.2	-29.8	5.9
COc1ccc(-n2nc3cc(N)c(Br)cc3n2)cc1	x	x	x	x	8.9
CCN(CC)C(=O)CSc1nc2c(sc(=S)n2-c2ccccc2)c(=O)n1Cc1ccco1	0.5	-14.2	50.8*	-1.6	4.4
c1csc(-c2ccn[nH]2)c1	x	x	x	x	-2.2
CCN(c1ccccc1)S(=O)(=O)c1ccc(Oc2ccccc2)c(N)c1	x	x	x	x	2.0
Oc1ccc(-c2csc(-c3ccccc3)n2)cc1O	0.3	-13.2	71.3*	19.4	3.7
CCCC1=NN2C(=N)/C(=C\c3cc(C)n(-c4cccc(C)c4)c3C)C(=O)N=C2S1	0.8	32.5*	18.1	-1.4	-0.8
CCOC(=O)c1c(C)[nH]c(N=Nc2ccccc2Cl)c1C	x	x	x	x	2.8
CC(=O)OCCNc1cc(SCc2ccco2)c2nonc2c1[N+](=O)[O-]	0.2	-36.7	76.9*	12.5	5.7
O=[N+]([O-])c1ccccc1N/N=C/c1cccc(O)c1O	x	x	x	x	-5.4
COc1ccc(C(=O)NN/C(C)=C/C(=O)C(F)(F)C(F)(F)C(F)(F)F)cc1	0.9	85.0*	6.3	0.4	-7.2
CCCC(=O)OCCNc1cc(SCCC(=O)OC)c2nonc2c1[N+](=O)[O-]	0.2	-32.0	75.1*	2.1	1.3
CC(C(=O)Nc1ccc(Cl)cc1)N1C(=O)NC2(CCCC2)C1=O (stereo not drawn)	x	x	x	x	-2.6
COc1ccc2c(c1)-c1nc(N)sc1CC2	0.4	-2.1	60.5*	43.0	28.4
O=C(O)c1cc(N/N=C/c2ccc(OCc3ccccc3)cc2)ccc1Cl	0.9	38.7*	8.6	12.3	-4.5
Cn1nccc1C(=O)N1CCN(c2cccc(C(F)(F)F)c2)CC1	x	x	x	x	-3.0
COc1ccc(CNC(=O)[C@@H]2CC=C[C@@H]3CCN(Cc4ccc(Cl)c(Cl)c4)C(=O)[C@@H]32)cc1	x	x	x	x	-1.1
C=CCOc1ccc(Br)cc1/C=C1/SC(=Nc2ccc(C(=O)O)cc2)NC1=O	0.6	32.5*	42.0	13.9	22.8
COc1ccccc1-c1nnc(SCC(=O)Nc2ccc3[nH]c(=O)[nH]c3c2)n1N	x	x	x	x	3.6
CCCCSc1nc(N)nc2c1ncn2C1OC(CO)C(O)C1O (stereo not drawn)	x	x	x	x	0.3
O=C(c1cc(-c2ccc(O)cc2)on1)N1CCc2ccccc2C1	0.8	-22.6	17.1	1.9	-1.8
CC(=O)C1=C(c2ccccc2)NC(=O)NC1c1ccc(O)c(O)c1 (stereo not drawn)	0.5	-0.3	53.9*	40.2	-6.1
CC(=O)c1c(C)[nH]c(C2=NNC(=NC(C)(C)C)SC2)c1C	1	-1.0	-2.3	13.1	-14.6
Cc1cccc(N2CCc3c2nc2ccc(Br)cc2c3N)c1	0.2	-6.3	77.8*	7.0	8.1
CCn1c(COc2cccc3ccccc23)nnc1SCC(=O)OC1CCCCC1	0.8	33.8*	18.9	15.8	22.6
COC1=C(C)C(=O)C2=C(C1=O)C1C3CC4=C(C(=O)C(OC)=C(C)C4=O)C(CNC(=O)C(C)=O)N3C(C#N)C(C2)N1C (stereo not drawn)	x	x	x	x	60.5*
CC(C)n1c2ccccc2c2nnc(SCC(=O)OCN3C(=O)c4ccccc4C3=O)nc21	0.4	-7.2	57.0*	-5.2	17.4
